This is an account of results in ChEMBL document CHEMBL4371016, “Proline- and Arginine-Rich Peptides as Flexible Allosteric Modulators of Human Proteasome Activity” (J Med Chem, 2019).

Compound in data set [1]: CC(C)C[C@H](NC(=O)[C@H](Cc1ccc(O)cc1)NC(=O)[C@@H]1CCCN1C(=O)[C@@H]1CCCN1C(=O)[C@H](CCCNC(=N)N)NC(=O)[C@@H]1CCCN1C(=O)[C@H](CCCNC(=N)N)NC(=O)[C@H](CCCNC(=N)N)NC(=O)[C@@H](N)CCCNC(=N)N)C(=O)N1CCC[C@H]1C(=O)N[C@@H](CCCNC(=N)N)C(=O)N[C@@H](Cc1c[nH]c2ccccc12)C(=O)NCC(=O)O
As to the kind of experiment: (§1) Non-competitive mixed-type inhibition of SDS-activated human erythrocytes 20S proteasome chymotrypsin like activity assessed as substrate Vmax using Suc-LLVY-AMC as substrate measured every 2 mins up to 60 mins by fluorescence assay. In outline:
(§2)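 SDS-activated CP at 1.4 nM. Suc-LLVY-AMC varied from 20 to 200 μM at inhibitor levels of 0.05, 0.1 and 0.2 μM. Fluorescence read kinetically at 37 °C. […] Three independent replicates.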

Compound in data set [2]: CC(C)C[C@H](NC(=O)[C@H](Cc1ccc(O)cc1)NC(=O)[C@H](CCCNC(=N)N)NC(=O)[C@H](CCCNC(=N)N)NC(=O)[C@@H](N)CCCNC(=N)N)C(=O)N1CCC[C@H]1C(=O)N[C@@H](CCCNC(=N)N)C(=O)N[C@@H](Cc1c[nH]c2ccccc12)C(=O)NCC(N)=O
Described as §1. Put shortly: as §2

Compound in data set [3]: CC(C)C[C@H](NC(=O)[C@H](Cc1ccc(O)cc1)NC(=O)[C@@H]1CCCN1C(=O)[C@@H]1CCCN1C(=O)[C@H](CCCNC(=N)N)NC(=O)[C@@H]1CCCN1C(=O)[C@H](CCCNC(=N)N)NC(=O)[C@H](CCCNC(=N)N)NC(=O)[C@@H](N)CCCNC(=N)N)C(=O)N1CCC[C@H]1C(=O)N[C@@H](CCCNC(=N)N)C(=O)N[C@@H](Cc1c[nH]c2ccccc12)C(=O)NCC(=O)O
Put plainly: (§3) Non-competitive mixed-type inhibition of SDS-activated human erythrocytes 20S proteasome chymotrypsin like activity assessed as substrate Km using Suc-LLVY-AMC as substrate measured every 2 mins up to 60 mins by fluorescence assay. Put shortly:
as §2

Compound in data set [4]: CC(C)C[C@H](NC(=O)[C@H](Cc1ccc(O)cc1)NC(=O)[C@H](CCCNC(=N)N)NC(=O)[C@H](CCCNC(=N)N)NC(=O)[C@@H](N)CCCNC(=N)N)C(=O)N1CCC[C@H]1C(=O)N[C@@H](CCCNC(=N)N)C(=O)N[C@@H](Cc1c[nH]c2ccccc12)C(=O)NCC(N)=O
Described as §3. Put shortly: as §2

B1: Proteasome Macropain subunit MB1 (Homo sapiens), P28074 (protein)
chain: MALASVLERPLPVNQRGFFGLGGRADLLDLGPGSLSDGLSLAAPGWGVPEEPGIEMLHGTTTLAFKFRHGVIVAADSRATAGAYIASQTVKKVIEINPYLLGTMAGGAADCSFWERLLARQCRIYELRNKERISVAAASKLLANMVYQYKGMGLSMGTMICGWDKRGPGLYYVDSEGNRISGATFSVGSGSVYAYGVMDRGYSYDLEVEQAYDLARRAIYQATYRDAYSGGAVNLYHVREDGWIRVSSDNVADLHEKYSGSTP
Broadly, the Km is the substrate concentration at which the rate is half of its maximum. As for B1, the Vmax was 13.6 s⁻¹ in data set [1] and 13.5 s⁻¹ in data set [2]. Also, the Km in data set [3] was 17.4 µM; in data set [4], 14 µM.
